Series [1] in a line: Cytotoxicity against african green monkey COS7 cells after 24 hrs by MTT assay. Type of series: cell-based. The following applies: chlorocebus aethiops, COS-7 cells.
Series [2] relates to Trypanosoma cruzi. The experiment in a line: Trypanocidal activity against bloodstream trypomastigote form of Trypanosoma cruzi after 24 hrs. Format: functional, organism-based. In outline: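 Trypomastigotes were taken by cardiac puncture from infected CF1 mice at peak parasitemia (day 15). Blood was diluted in complete RPMI to 1.5 × 10⁶ parasites/mL and seeded in duplicate with compound at 0.5–100 final concentration; benznidazole served as control drug. After 24 h incubation at 4 °C, surviving parasites were counted in a Neubauer chamber.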

Series [3] is described as follows: Selectivity index, ratio of CC50 for african green monkey COS7 cells to IC50 for bloodstream trypomastigote form of Trypanosoma cruzi. Type of series: functional, COS-7. In outline:
(§1)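 SI = CC50 divided by the IC50 against trypomastigotes or amastigotes, respectively.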

The nature of series [4]: Selectivity index, ratio of CC50 for african green monkey COS7 cells to IC50 for intracellular amastigotes form of Trypanosoma cruzi. Format: functional, COS-7. In outline:
as §1

Series [5] has as its system Trypanosoma cruzi. In words: Trypanocidal activity against epimastigote form of Trypanosoma cruzi assessed as [3H]thymidine uptake after 72 hrs by liquid scintillation counter. Type of series: functional, organism-based. In outline: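 RA-strain epimastigotes grown in biphasic medium at 26 °C, adjusted to 1.5 × 10⁶/mL. Cultured 72 h with compound at 100, 50, 10, 5, 1 and 0.5 (final). Benznidazole 5–20 as positive control. Growth measured by [³H]thymidine uptake. % inhibition = 100 − (cpm treated/cpm untreated × 100); IC50 estimated from this.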

Series [6] concerns Trypanosoma cruzi. The experiment in a line: Trypanocidal activity against intracellular amastigotes form of Trypanosoma cruzi expressing beta-galactosidase infected in mouse J774 cells on day 7. Format: functional, organism-based. Conditions: J774, 168 h. The essentials: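 Host cells infected with β-galactosidase-expressing trypomastigotes at a 10:1 parasite:cell ratio. After 24 h, washed twice with PBS, then compound added at 0.5–100 in phenol-red-free complete RPMI, duplicates. Uninfected and infected controls included. Developed with CPRG (100 final) plus 1% Nonidet P-40 for 4–6 h at 37 °C, read at A570. % inhibition relative to untreated infected cells; IC50 estimated.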

In series [7] the test system is Trypanosoma cruzi. In words: Antitrypanosomal activity against bloodstream trypomastigote form of Trypanosoma cruzi RA infected in C3H/HeN mouse assessed as decrease in parasitemia at 1 mg/kg administered 5 days after infection for 10 consecutive days measured on day 14 relative to untreated control. Type of series: functional, organism-based. The arrangement: dose 1 mg/kg.

Series [8] deals with Trypanosoma cruzi. In words: Antitrypanosomal activity against bloodstream trypomastigote form of Trypanosoma cruzi RA infected in C3H/HeN mouse assessed as reduction in parasites at 1 mg/kg administered 5 days after infection for 10 consecutive days relative to untreated control. Type of series: functional.

The source made the active and inactive calls. No cut-off for these calls is given here.

For `CCOC(=O)c1c(CN2CCCC2)nc2ccc(Cl)cc2c1-c1ccccc1`, in series [1], the half-maximal cytotoxic concentration (CC50) (as a rule, the concentration that lowers cell viability or growth by half) at 24 h was 490 µM. The values for the half-inhibitory concentration (IC50) in the series with Trypanosoma cruzi [2], in the series on Trypanosoma cruzi [5] and with Trypanosoma cruzi [6] were 62.4 µM, 10 µM and 40.3 µM, respectively. Moreover, the “Ratio CC50/IC50” value in series [3] stood at 7.8; in series [4], 12.1.
For the compound `CCOC(=O)c1c(CN2CCOCC2)nc2ccc(Cl)cc2c1-c1ccccc1`, in the series on Trypanosoma cruzi [5], the IC50 (commonly the concentration that inhibits the measured activity by half) amounted to 85.3 µM.
The compound `CCOC(=O)c1c(CN2CCN(C)CC2)nc2ccc(Cl)cc2c1-c1ccccc1` displayed a CC50 at 24 h in series [1] of 35.9 µM. The values for the concentration for half-maximal inhibition (IC50) with Trypanosoma cruzi [2], in the series on Trypanosoma cruzi [5] and in the series on Trypanosoma cruzi [6] were 6.4 µM, 11.8 µM and 10.4 µM, respectively. In addition, the results for the “Ratio CC50/IC50” value in series [3] and in series [4] were 5.6 and 3.5, respectively.
Regarding `CC(O)CNCc1nc2ccc(Cl)cc2c(-c2ccccc2)c1C(=O)O` (stereo not drawn), in the series with Trypanosoma cruzi [5], the IC50 is 50.4 µM.
Turning to `CC(=O)NCCCCCCNCc1nc2ccc(Cl)cc2c(-c2ccccc2)c1C(=O)O`, the cytotoxic concentration (CC50) at 24 h in series [1] turned out to be 771 µM. For the same compound, the result in the series on Trypanosoma cruzi [7] was Active. Further, the IC50 with Trypanosoma cruzi [2] worked out at 3.1 µM; in the series with Trypanosoma cruzi [5] it was 3.4 µM; in the series with Trypanosoma cruzi [6], 12.8 µM. Moreover, the “Ratio CC50/IC50” value in series [3] stood at 248.7; in series [4], 60.2. In addition, the “fold change (FC)” value in the series with Trypanosoma cruzi [8] came out at 3.
In series [1], `CCOC(=O)c1c(CN(CC)CC)nc2ccc(Cl)cc2c1-c1ccccc1` yielded a CC50 at 24 h of 480 µM. For the same compound, the results for the IC50 with Trypanosoma cruzi [2], in the series with Trypanosoma cruzi [5] and with Trypanosoma cruzi [6] were 42.6 µM, 11.6 µM and 33 µM, respectively. Further, the figures for the “Ratio CC50/IC50” value in series [3] and in series [4] were 11.3 and 14.5, respectively.
For the compound `CCOC(=O)c1c(CCl)nc2ccc(Cl)cc2c1-c1ccccc1`, the concentration for half-maximal inhibition (IC50) in the series on Trypanosoma cruzi [5] came out at 31.4 µM.
The same measure, in the same setting: with `CC(C)NCc1nc2ccc(Cl)cc2c(-c2ccccc2)c1C(=O)O` the figure was 89.6 µM.
`CCOC(=O)c1c(CN(C)Cc2ccccc2)nc2ccc(Cl)cc2c1-c1ccccc1` displayed a CC50 at 24 h in series [1] of 315 µM. The concentration for half-maximal inhibition (IC50) with Trypanosoma cruzi [2] came to 128 µM; with Trypanosoma cruzi [5], 9.7 µM; with Trypanosoma cruzi [6], 61 µM. The entries for the “Ratio CC50/IC50” value in series [3] and in series [4] were 2.5 and 5.2, respectively.
`CCOC(=O)c1c(CN2CCCCC2)nc2ccc(Cl)cc2c1-c1ccccc1` had a CC50 at 24 h in series [1] of 311 µM. In addition, the values for the 50% inhibitory concentration (IC50) with Trypanosoma cruzi [2], in the series with Trypanosoma cruzi [5] and in the series with Trypanosoma cruzi [6] were 51.3 µM, 8.2 µM and 37.9 µM, respectively. Moreover, the figures for the “Ratio CC50/IC50” value in series [3] and in series [4] were 6.05 and 8.2, respectively.
Take `O=C(Cn1ccnc1[N+](=O)[O-])NCc1ccccc1` [BENZNIDAZOLE]: in series [1], the half-maximal cytotoxic concentration (CC50) at 24 h came to 706 µM. The IC50 with Trypanosoma cruzi [2] came to 34.1 µM; with Trypanosoma cruzi [5] it was 5.8 µM; in the series with Trypanosoma cruzi [6], 3.6 µM. Moreover, the figures for the “Ratio CC50/IC50” value in series [3] and in series [4] were 20.7 and 196.1, respectively.
